Assay results: ChEMBL document CHEMBL5136969, “A niclosamide-tobramycin hybrid adjuvant potentiates cefiderocol against P. aeruginosa” (2021)
Calls of active or inactive are those of the source. The calls are words filed in the database; no cut-off is given here.

Columns and labels:
Pseudomonas aeruginosa = assay: Potentiation of ceftazidime-induced antibiotic activity against MDR clinical isolate Pseudomonas aeruginosa PA259 assessed as MIC fold reduction at 8 ug/ml after 18 hrs by microbroth dilution method; assay type: functional, organism-based; settings: dose 8.0 µg/ml
In short: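 Adjuvant held at a fixed 8 μg/mL while the antibiotic was 2-fold serially diluted in Mueller-Hinton broth (MHB), per CLSI microbroth dilution. Overnight cultures were adjusted in saline to 0.5 McFarland, then diluted 1:50 in MHB to about 5 × 10^5 CFU/mL final, and incubated 18 h at 37 °C. MIC was the lowest concentration with no visible turbidity, confirmed at 590 nm. Fold potentiation = MIC alone / MIC with adjuvant.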

Acinetobacter baumannii = assay: Potentiation of niclosamide-induced antibiotic activity against Acinetobacter baumannii ATCC 17978 assessed as MIC fold reduction at 8 ug/ml after 18 hrs by microbroth dilution method; assay type: functional; settings: dose 8 µg/ml

In the case of `NC[C@H]1O[C@H](O[C@H]2[C@H](OCCCCc3cn(-c4ccc(NC(=O)c5cc(Cl)ccc5O)cc4)nn3)[C@@H](O[C@H]3O[C@H](CO)[C@@H](O)[C@H](N)[C@H]3O)[C@H](N)C[C@@H]2N)[C@H](N)C[C@@H]1O`, the Activity (Pseudomonas aeruginosa) is reported as “Active” and the “fold change (FC)” value (Acinetobacter baumannii) is reported as 4.
